Source: PubChem BioAssay
Rows were chosen to be rich in hits. Some 3.1% of all compounds tested hit in one or more screens of this group.
Apaf-1 inh – inhibitors of human Apaf-1 apoptosome, primary screen, biochemical, DEVD-Rh110 fluorescence, uHTS; Apoptotic protease-activating factor 1 (Homo sapiens), O14727; reconstituted apoptosome caspase-3 activity; inhibition, % at 20 µM; 330,000 tested, 0.71% active; AID 489030, 2010; active = inhibition of at least 40% at 20 µM
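Material: biochemical Apaf-1 apoptosome reconstitution. Medium: Hepes buffer, pH 7.5. Also added: cytochrome c activation, bis-DEVD rhodamine 110 substrate. Timing: 30 min compound preincubation, 50 min activation, room temperature. Measured by: rhodamine 110 fluorescence at Ex 480/Em 540 nm.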
SENP6 inh – SENP6 protease inhibitors, primary screen, biochemical, luminescence, uHTS. Sentrin-specific protease 6 (Homo sapiens), Q9GZR1. Recombinant SENP6 catalytic domain, aminoluciferin luminescence. inhibition, % at 10 µM. 330,000 tested, 1.8% active;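 active = inhibition above about 50% at the single tested dose, limit read from the data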
UBC13 polyUb – UBC13 polyubiquitin chain formation inhibitors, primary screen, biochemical, TR-FRET, uHTS; 330,000 tested, 0.47% active; inhibition, % at 20 µM; AID 485273, 2010; in the data active = inhibition above about 45%, passing the limit was not always enough
Target sequence (P61088 whole entry, looked up): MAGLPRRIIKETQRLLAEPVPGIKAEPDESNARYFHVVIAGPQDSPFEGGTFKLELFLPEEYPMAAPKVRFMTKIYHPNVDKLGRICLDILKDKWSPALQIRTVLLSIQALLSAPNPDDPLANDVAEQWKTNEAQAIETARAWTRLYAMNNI
SENP7 inh – SENP7 protease inhibitors, primary screen, biochemical, luminescence, uHTS | 330,000 tested, 1.5% active | inhibition, % at 5 µM | recombinant SENP7, Z-RLRGG-aminoluciferin luminescence, 40 min | AID 434973, 2010;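 active = inhibition above about 50% at the single test dose, limit read from the data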
Target sequence (Q9BQF6 706-1050 limits assumed): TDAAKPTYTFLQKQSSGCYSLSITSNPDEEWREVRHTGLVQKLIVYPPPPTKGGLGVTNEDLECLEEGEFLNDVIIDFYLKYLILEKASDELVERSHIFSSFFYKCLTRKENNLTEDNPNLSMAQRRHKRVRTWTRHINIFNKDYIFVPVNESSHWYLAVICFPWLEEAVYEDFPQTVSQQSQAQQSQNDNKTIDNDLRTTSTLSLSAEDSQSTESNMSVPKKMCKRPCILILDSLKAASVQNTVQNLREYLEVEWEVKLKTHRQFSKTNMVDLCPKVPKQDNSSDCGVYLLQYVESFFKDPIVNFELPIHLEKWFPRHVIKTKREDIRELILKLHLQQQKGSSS
SENP8 block-1 – SENP8 protease inhibitors, primary screen, biochemical, luminescence | Sentrin-specific protease 8 (Homo sapiens), Q96LD8 | purified SENP8, Z-RLRGG-aminoluciferin cleavage | inhibition, % at 10 µM | 330,000 tested, 1.2% active | AID 2540, 2010; in the data active = inhibition above about 50%
SENP8 block-2 – human SENP8 protease inhibitors, primary screen, biochemical, fluorescence, Nedd8 protein substrate, uHTS; Sentrin-specific protease 8 (Homo sapiens), Q96LD8; recombinant SENP8; inhibition, % at 20 µM; 360,000 tested, 0.64% active; AID 602440, 2012; in the data active = inhibition mostly above about 40%, no sharp cut-off; inactive = mostly below about 27%
SENP8 conf – SENP8 protease inhibitors, retest, confirmation, biochemical, luminescence, single concentration; shares compounds with SENP7 inh; Recombinant SENP8, Z-RLRGG-aminoluciferin luminescence, 60 min; inhibition, % at 12.5 µM; 6,200 tested, 40% active; AID 488912, 2010;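 active = mean inhibition across replicates above about 50%, limit read from the data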
SENP6 confirm – SENP6 protease inhibitors, confirmation, biochemical, luminescence, single concentration | inhibition, % at 12.5 µM | AID 488915, 2010 | recombinant SENP6, Z-RLRGG-aminoluciferin luminescence | 6,200 tested, 58% active | shares compounds with SENP7 inh
SENP7 confirm – SENP7 protease inhibitors, retest, confirmation, biochemical, luminescence, single concentration | 6,200 tested, 69% active | recombinant SENP7, Z-RLRGG-aminoluciferin luminescence, 40 min | inhibition, % at 12.5 µM | AID 488917, 2010 | shares compounds with SENP7 inh
Casp3 select – caspase-3 protease inhibitors, confirmation, selectivity assay for SENP inhibitor project, biochemical, single concentration; shares compounds with SENP7 inh; purified caspase-3, Z-DEVD-aminoluciferin luminescence, 60 min; inhibition, % at 12.5 µM; 6,200 tested, 60% active; AID 488918, 2010;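 active = mean inhibition above about 50%, limit read from the data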
Luc interf – interferes with luciferase luminescence in SENP counter-screen. 6,200 tested, 39% active. AID 488919. Pre-incubated SENP8/Z-RLRGG-aminoluciferin, luciferase luminescence interference. inhibition, % at 12.5 µM. shares compounds with SENP7 inh;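 active = mean inhibition above about 50% when retested at one dose, limit read from the data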
Each line names hits and unclear results; the compound was inactive in the other large screens (follow-up assays come after a bar, where shown).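 The calls were made as follows, unless noted: active = mean inhibition above about 50% in the one-dose retest (limit read from the data); inactive = the rest.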

O=C(Nc1ccc(F)cc1)C(c1ccnc2ccccc12)N1CCN(CC(=O)N2CCCC2)CC1 (stereo not drawn)	none (no result: Apaf-1 inh, SENP6 inh, UBC13 polyUb, SENP7 inh, SENP8 block-1)
NC(=O)c1ccccc1NC(=O)Nc1ccc(F)c(Cl)c1	SENP6 inh 91.8, SENP7 inh 95.7, SENP8 block-1 92.2 | SENP8 conf 64.5 | SENP6 confirm 88.1 | SENP7 confirm 99.2 | Casp3 select 89.7 | Luc interf 90.9
Cc1ccc(Nc2ccc(C(=O)O)cc2N)cc1	SENP6 inh 97.7, SENP7 inh 98.1, SENP8 block-1 94.4 (no result: SENP8 block-2) | SENP8 conf 97.9 | SENP6 confirm 99.0 | SENP7 confirm 102.0 | Casp3 select 89.2 | Luc interf 97.1
OCc1cccc(-c2csc(C(O)c3ccco3)n2)c1 (stereo not drawn)	none (no result: Apaf-1 inh, SENP6 inh, UBC13 polyUb, SENP7 inh, SENP8 block-1)
O=C(Nc1ccccc1C(F)(F)F)c1cc2ccccc2o1	SENP6 inh 73, SENP7 inh 68, SENP8 block-1 66 | SENP8 conf 60 | SENP6 confirm 71 | SENP7 confirm 92 | Casp3 select 74 | Luc interf 67
Cc1ccc(OC(=O)c2ccc3nc(C)sc3c2)cc1	none (no result: SENP8 block-2)
COc1ccc(Cc2c(N)nc(N)nc2N)cc1	none
c1ccc(CC2CCN(C3=Nc4cccc5cccc3c45)CC2)cc1	SENP6 inh 72.9 | SENP8 conf inactive | SENP6 confirm inactive | SENP7 confirm inactive | Casp3 select inactive | Luc interf inactive
CCOC(=O)c1sc(NC(=O)c2ccccc2)cc1C	SENP6 inh 93.2, SENP7 inh 94.4, SENP8 block-1 76.7 | SENP8 conf 57.2 | SENP6 confirm 89.5 | SENP7 confirm 100.0 | Casp3 select 84.2 | Luc interf inactive
CCC(=NCc1ccccc1)c1c(C(F)(F)F)[nH]n(-c2nc3ccccc3s2)c1=O	SENP6 inh 85.2, SENP7 inh 88.7, SENP8 block-1 60.5 | SENP8 conf inactive | SENP6 confirm inactive | SENP7 confirm inactive | Casp3 select 63.5 | Luc interf inactive
CCOc1ccc2nc(NC(=S)N(C)C)sc2c1	SENP6 inh 77, SENP7 inh 57 | SENP8 conf 71 | SENP6 confirm 69 | SENP7 confirm 92 | Casp3 select 58 | Luc interf 82
CCn1c(C)cc(C(=O)CSc2nnc(C3CC3)n2C2CC2)c1C	none (no result: Apaf-1 inh, SENP6 inh, UBC13 polyUb, SENP7 inh, SENP8 block-1)
COc1ccc(-c2nc(C#N)c(NCCc3ccccc3)o2)cc1OC	SENP6 inh 72, SENP7 inh 59, SENP8 block-1 57 | SENP8 conf inactive | SENP6 confirm 66 | SENP7 confirm 90 | Casp3 select 56 | Luc interf 59
Cc1ccc(CN2C(=O)CSCC2(C)C(=O)Nc2c(C)cccc2C)cc1 (stereo not drawn)	none (no result: Apaf-1 inh, SENP6 inh, UBC13 polyUb, SENP7 inh, SENP8 block-1)
CCOc1ccc(N/C=C/C(=O)c2ccc(OC)cc2)cc1	none
O=c1c(C=NCc2cccnc2)c(C(F)(F)F)[nH]n1-c1nc2ccccc2s1	SENP6 inh 97.2, SENP7 inh 98.9, SENP8 block-1 97.2 | SENP8 conf 99.8 | SENP6 confirm 100.8 | SENP7 confirm 103.2 | Casp3 select 99.1 | Luc interf 99.0
Cc1cccc(C)c1NC(=O)C(c1ccc(C#N)cc1)n1c(=O)c(-c2ccccc2)nc2ccccc21 (stereo not drawn)	none (no result: Apaf-1 inh, SENP6 inh, UBC13 polyUb, SENP7 inh, SENP8 block-1)
Cc1csc(=O)n1CC(=O)OC(C)C(=O)Nc1ccc(N(C)C)cc1 (stereo not drawn)	none (no result: Apaf-1 inh, SENP6 inh, UBC13 polyUb, SENP7 inh, SENP8 block-1)
O=C(N/N=C/c1ccc(O)cc1)c1cccc(N/N=C/c2ccc(O)cc2)c1	SENP6 inh 52 | SENP8 conf inactive | SENP6 confirm inactive | SENP7 confirm inactive | Casp3 select inactive | Luc interf inactive
Cc1cc(=O)n2[nH]c(=O)c(N=Nc3ccccc3)c2[nH]1	none
COc1ccc(S(=O)(=O)NC(=O)C2(C)CCN2C(=O)Cc2ccccc2Cl)cc1 (stereo not drawn)	none (no result: Apaf-1 inh, SENP6 inh, UBC13 polyUb, SENP7 inh, SENP8 block-1)
COCCNC(=O)C1(C)CCN(C(=O)c2ccc3ccccc3n2)C1 (stereo not drawn)	none (no result: Apaf-1 inh, SENP6 inh, UBC13 polyUb, SENP7 inh, SENP8 block-1)
O=C(COC(=O)c1ccccc1SCC(=O)N1CCCC1)NCc1ccc(F)cc1	none (no result: Apaf-1 inh, SENP6 inh, UBC13 polyUb, SENP7 inh, SENP8 block-1)
Cc1cc2c(cc1C)-n1nnnc1C(N1CCCC1)C(=O)N2 (stereo not drawn)	none (no result: Apaf-1 inh, SENP6 inh, UBC13 polyUb, SENP7 inh, SENP8 block-1)
O=C(C1CCC1)N1CCc2cc(S(=O)(=O)NC3CCCc4ccccc43)ccc21 (stereo not drawn)	SENP7 inh 97 | SENP8 conf inactive | SENP6 confirm inactive | SENP7 confirm inactive | Casp3 select inactive | Luc interf inactive
O=C1/C(=C\c2ccc(O)cc2)SC(=S)N1Cc1ccccc1	SENP6 inh 72, SENP8 block-1 78 | SENP8 conf 60 | SENP6 confirm 82 | SENP7 confirm 84 | Casp3 select inactive | Luc interf inactive
COc1cccc(C(=O)/C=C/Nc2ccc(NC(C)=O)cc2)c1	SENP6 inh 92.7, SENP7 inh 86.8, SENP8 block-1 79.3 | SENP8 conf 89.9 | SENP6 confirm 89.0 | SENP7 confirm 97.5 | Casp3 select 87.2 | Luc interf 89.0
O=C(Nc1ccc2ccccc2c1)c1ccccc1O	SENP6 inh 99, SENP7 inh 96, SENP8 block-1 96 | SENP8 conf 94 | SENP6 confirm 96 | SENP7 confirm 102 | Casp3 select 92 | Luc interf 64
CC(C)=CCC/C(C)=C/CNC(=O)C[C@H]1C[C@H](C(=O)N2CCOCC2)[C@@]2(CCC3CCCC3)c3[nH]c4cc(CCC(=O)N(C)C)ccc4c3CCN2C1=O	none (no result: SENP6 inh, UBC13 polyUb, SENP8 block-1)
Cc1cc(NC(=O)c2cccc(F)c2)ncc1NC(=O)c1ccco1	SENP6 inh 94, SENP7 inh 93, SENP8 block-1 82 | SENP8 conf 87 | SENP6 confirm 87 | SENP7 confirm 99 | Casp3 select 95 | Luc interf 88
